Legend:
[1] = tested on: Rattus norvegicus; assay: Effect on serum Triglycerides was determined in normal rats at a dose of 0.1 (mmol/kg)/day; assay type: functional
Method in brief: (§1)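 Normal rats, 8-10 per group, dosed daily for 7 consecutive days by gastric intubation with compound suspended in 2% Tween 80. Decapitated 3 h after last dose; serum triglycerides measured by semiautomated method. Result expressed as % change from vehicle control group mean; significance by two-tailed Student's t test.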

[2] = tested on: Rattus norvegicus; assay: Effect on serum Triglycerides was determined in normal rats at a dose of 1 (mmol/kg)/day; assay type: functional; method in brief: as §1
[3] = tested on: Rattus norvegicus; assay: Effect on serum Triglycerides was determined in normal rats at a dose of 0.02 (mmol/kg)/day; assay type: functional; method in brief: as §1
[4] = tested on: Rattus norvegicus; assay: Effect on serum Triglycerides was determined in normal rats at a dose of 0.2 (mmol/kg)/day; assay type: functional; method in brief: as §1
[5] = tested on: Rattus norvegicus; assay: Effect on serum Triglycerides was determined in normal rats at a dose of 0.01 (mmol/kg)/day; assay type: functional; method in brief: as §1
[6] = tested on: Rattus norvegicus; assay: Effect on serum Triglycerides was determined in normal rats at a dose of 0.03 (mmol/kg)/day; assay type: functional; method in brief: as §1
[7] = tested on: Rattus norvegicus; assay: Effect on serum Triglycerides levels was measured on control rats at a dose of 0.5 (mmol/kg)/day; assay type: functional, organism-based
[8] = tested on: Rattus norvegicus; assay: Effect on serum Triglycerides levels was measured on control rats at a dose of 0.05 (mmol/kg)/day; assay type: functional, organism-based
[9] = tested on: Rattus norvegicus; assay: Effect on serum Triglycerides levels was measured on treated rats at a dose of 0.5 (mmol/kg)/day; assay type: functional, organism-based
[10] = tested on: Rattus norvegicus; assay: Effect on serum Triglycerides levels was measured on treated rats at a dose of 0.05 (mmol/kg)/day; assay type: functional, organism-based
[11] = tested on: Rattus norvegicus; assay: Effect on liver weight was measured on control rats at a dose of 0.5 (mmol/kg)/day; assay type: functional
[12] = tested on: Rattus norvegicus; assay: Effect on liver weight was measured on treated rats at a dose of 0.05 (mmol/kg)/day; assay type: functional
[13] = tested on: Rattus norvegicus; assay: Effect on serum Triglycerides was determined in normal rats at a dose of 0.005 (mmol/kg)/day; assay type: functional; method in brief: as §1
[14] = tested on: Rattus norvegicus; assay: Effect on liver weight was measured on treated rats at a dose of 0.5 (mmol/kg)/day; assay type: functional
[15] = tested on: Rattus norvegicus; assay: Effect on liver weight was measured on control rats at a dose of 0.05 (mmol/kg)/day; assay type: functional
[16] = tested on: Rattus norvegicus; assay: Effect on serum Triglycerides was measured on treated rats at a dose of 0.5 (mmol/kg)/day; assay type: functional, organism-based
[17] = tested on: Rattus norvegicus; assay: Effect on serum Triglycerides was measured on treated rats at a dose of 0.05 (mmol/kg)/day; assay type: functional, organism-based
[18] = tested on: Rattus norvegicus; assay: Effect on serum Triglycerides was measured on control rats at a dose of 0.5 (mmol/kg)/day; assay type: functional, organism-based
[19] = tested on: Rattus norvegicus; assay: Effect on serum Triglycerides was measured on control rats at a dose of 0.05 (mmol/kg)/day; assay type: functional, organism-based

| SMILES | Change [1] | Change [2] | Change [3] | Change [4] | other results |
| --- | --- | --- | --- | --- | --- |
| CC(C)C1(c2ccccc2)OC(C(=O)O)=CC1=O (centres undefined) | -2% | -53% | -10% | -31% |  |
| CC1(c2ccccc2)OC(=O)C(=O)CC1=O (centres undefined) | -27% |  | -13% | -31% |  |
| CC1(c2ccccc2)OC(C(=O)O)=CC1=O (single isomer, unassigned; (-)) [ACIFRAN] | -31% |  |  |  | Change [5]: -11%; Change [6]: -23% |
| CC1(c2ccccc2)OC(C(=O)O)=CC1=O (stereo in doubt; 5b) |  |  |  |  | Serum TG [7]: 98 mg/dL; Serum TG [8]: 104 mg/dL; Serum TG [9]: 38 mg/dL; Serum TG [10]: 58 mg/dL |
| CC1(c2ccccc2)OC(C(=O)O)=CC1=O (stereo in doubt; 5b) [ACIFRAN] | -44% | -55% | -40% | -52% | Change [5]: -37%; Liver weight [11]: 10.2 g; Liver weight [12]: 8.7 g; Change [13]: -23%; Liver weight [14]: 10.2 g; Change [6]: -43%; Liver weight [15]: 8.5 g |
| O=C(O)c1cccnc1 |  |  |  |  | Serum TG [16]: 47 mg/dL; Serum TG [17]: 97 mg/dL; Serum TG [18]: 88 mg/dL; Serum TG [19]: 104 mg/dL |
| CC1(c2ccc(Cl)cc2)OC(C(=O)O)=CC1=O (centres undefined) |  |  | -27% | -42% |  |
| CCOC(=O)C(C)(C)Oc1ccc(Cl)cc1 [CLOFIBRATE] | -9% | -55% |  | -36% | Liver weight [11]: 9 g; Liver weight [12]: 8.4 g; Serum TG [16]: 43 mg/dL; Serum TG [17]: 101 mg/dL; Liver weight [14]: 10.7 g; Serum TG [18]: 87 mg/dL; Serum TG [19]: 104 mg/dL; Liver weight [15]: 8.5 g |
| O=C(O)C1=CC(=O)C2(CCCc3ccccc32)O1 (centres undefined) |  | -43% |  |  |  |
| CC1(C)OC(C(=O)O)=CC1=O | -43% | -36% | -36% | -36% |  |
| CC1(c2ccccc2)OC(C(=O)O)=CC1=O (stereo in doubt; (+)-5b) [ACIFRAN] | -38% |  |  |  | Change [5]: -39%; Change [6]: -29% |
| COC(=O)C1=CC(=O)C(C)(c2ccccc2)O1 (centres undefined) | -40% | -53% | -34% | -40% |  |

— ChEMBL document CHEMBL1122164, “Hypolipidemic 4,5-dihydro-4-oxo-5,5-disubstituted-2-furancarboxylic acids” (1982)
